Where only a bound is given, the exact number is not on record here.

Data set [1] has as its system HEK293. Put plainly: Cytotoxicity against HEK293 cells assessed as reduction in cell viability after 48 hrs by MTT assay. Type of data set: cell-based. The following applies: human, hek293, 48 h. In a few lines: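 HEK293 target cells were exposed to the compounds and viability was read by MTT assay.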
Data set [2] in a line: Selectivity index, ratio of CC50 for HEK293 cells to IC50 for Marburg virus envelope glycoprotein-mediated cell entry in rVSIV-deltaG-MarV-GP pseuotype virus infected HEK293 cells. Conditions: human, read-out: Ratio CC50/IC50. Type of data set: toxicity. The essentials:
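Selectivity index is CC50 divided by IC50 against the MARV-GP pseudotype. CC50 came from an MTT assay on HEK293 cells. For IC50, HEK293 cells were infected with rVSIV-ΔG-MarV-GP with or without compound, across a low-toxicity concentration range chosen from CC50. The luciferase signal was read 24 h post-infection.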

Data set [3] is described as follows: Selectivity ratio of IC50 for Marburg virus envelope glycoprotein-mediated cell entry in rVSIV-deltaG-MarV-GP pseuotype virus infected HEK293 cells to IC50 for Vesicular stomatitis Indiana virus envelope glycoprotein-mediated cell entry in rVSIV-deltaG-G pseudotype virus infected HEK293 cells. In a few lines:
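Specificity coefficient is IC50 for rVSIV-ΔG-MarV-GP divided by IC50 for rVSIV-ΔG-G. Each IC50 came from HEK293 cells infected with that pseudotype (same VSIV capsid, different glycoprotein) with or without compound, at low-toxicity concentrations. Transduced luciferase was measured 24 h post-infection.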

Usually CC50 stands for the concentration that lowers cell viability or growth by half. As for `CC1(C)[C@H]2CC[C@]1(C)[C@H](OC(=O)CCN1CCCCC1)C2`, the CC50 in data set [1] came to 302 µM. Further, the selectivity ratio in data set [2] turned out to be 35. Moreover, the Ratio IC50 in data set [3] is 14.
For `CC1(C)[C@H]2CC[C@]1(C)[C@H](OC(=O)CCN1CCNCC1)C2` the same measures were 207 µM, 21 and 10.
For `CC1(C)[C@H]2CC[C@]1(C)[C@H](O)C2` [(-)-BORNEOL] the same measures were over 3000 µM, over 14 and over 3.
In the same order, the values of `CN1CCN(CCC(=O)O[C@@H]2C[C@@H]3CC[C@@]2(C)C3(C)C)CC1` are 421 µM, 20 and 16.
For `CC1CCN(CC(=O)O[C@@H]2C[C@@H]3CC[C@@]2(C)C3(C)C)CC1`, the CC50 in data set [1] came out at 240 µM. In addition, the selectivity ratio in data set [2] is 9. Moreover, the Ratio IC50 in data set [3] came out at 3.
On to `COc1ccc(CCN(C)CCCC(C#N)(c2ccc(OC)c(OC)c2)C(C)C)cc1OC` (configuration not stated), for which, in data set [1], the CC50 worked out at 280 µM.
Consider `CC1(C)[C@H]2CC[C@]1(C)[C@H](OC(=O)CN1CCNCC1)C2`, for which the CC50 in data set [1] amounted to 361 µM. Besides, the selectivity ratio in data set [2] was found to be 18. For the same compound, the Ratio IC50 in data set [3] was found to be 3.
On to `CCN1CCN(CC(=O)O[C@@H]2C[C@@H]3CC[C@@]2(C)C3(C)C)CC1`, for which the cytotoxic concentration (CC50) in data set [1] came out at 859 µM. Further, the selectivity ratio in data set [2] was found to be 29. Also, the Ratio IC50 in data set [3] came out at 15.
For `CCN1CCN(CCC(=O)O[C@@H]2C[C@@H]3CC[C@@]2(C)C3(C)C)CC1`, the CC50 in data set [1] amounted to 474 µM. Besides, in data set [2], the selectivity ratio was 47. In data set [3], the Ratio IC50 was 11.
As to `CN1CCN(CC(=O)O[C@@H]2C[C@@H]3CC[C@@]2(C)C3(C)C)CC1`, the CC50 in data set [1] worked out at 637 µM. In addition, in data set [2], the selectivity ratio turned out to be 14. In addition, the Ratio IC50 in data set [3] turned out to be 4.
Turning to `CC1CCN(CCC(=O)O[C@@H]2C[C@@H]3CC[C@@]2(C)C3(C)C)CC1`, the CC50 in data set [1] stood at 215 µM. The selectivity ratio in data set [2] was 60. Moreover, the Ratio IC50 in data set [3] amounted to 34.
In the same order, the values of `CC1(C)[C@H]2CC[C@]1(C)[C@H](OC(=O)CCN1CCCC1)C2` are 684 µM, 59 and 2.
For `CC1(C)[C@H]2CC[C@]1(C)[C@H](OC(=O)CN1CCCCC1)C2` the same measures were 321 µM, 4 and 1.
In the same order, the values of `CCCCN(CCCC)CCC(=O)O[C@@H]1C[C@@H]2CC[C@@]1(C)C2(C)C` are 86 µM, 15 and 8.
For the compound `CC1(C)[C@H]2CC[C@]1(C)[C@H](OC(=O)CN1CCOCC1)C2`, the CC50 in data set [1] amounted to 1280 µM. Further, in data set [2], the selectivity ratio came out at 5. Further, in data set [3], the Ratio IC50 was 1.
For `CC1(C)[C@H]2CC[C@]1(C)[C@H](OC(=O)CN1CCCC1)C2`, the CC50 in data set [1] amounted to 480 µM. Besides, the selectivity ratio in data set [2] is 9. The Ratio IC50 in data set [3] was 5.
For `CC1(C)[C@H]2CC[C@]1(C)[C@H](OC(=O)CCN1CCOCC1)C2` the same measures were 406 µM, 5 and 3.
In the same order, the values of `CCCCN(CCCC)CC(=O)O[C@@H]1C[C@@H]2CC[C@@]1(C)C2(C)C` are 73 µM, 6 and 2.

For the origin of these results see ChEMBL document CHEMBL4257457, “N-Heterocyclic borneol derivatives as inhibitors of Marburg virus glycoprotein-mediated VSIV pseudotype entry” (Medchemcomm, 2017).
